{"data": "Experimental data gathered from unrelated publications", "medium": "plasma", "note": "Each line is one published result; the experiments were not run side by side."}
{"SMILES": "CC(C)(O)c1ccccc1-c1ccc2[nH]c(/C=C/c3ccc(C(F)(F)F)cc3)nc2c1", "species": "male human", "route": "oral", "dose": "30 mg", "notes": "single dose, fasted, healthy volunteers", "measurement": "AUC(0-t)", "value": "5160 ng·h/mL"}
{"SMILES": "Cn1c(=O)oc2ccc(-c3ccc(C[C@@H](C#N)NC(=O)[C@@H]4CNCCCO4)cc3)cc21", "species": "male human", "route": "oral", "dose": "35 mg", "notes": "single dose, healthy volunteers", "measurement": "AUC", "value": "13.2 µM·h"}
{"SMILES": "CCc1nc2c(C)cc(N3CCN(CC(=O)N4CC(O)C4)CC3)cn2c1N(C)c1nc(-c2ccc(F)cc2)c(C#N)s1", "species": "human", "route": "oral", "dose": "150 mg", "notes": "single dose, fed, healthy volunteers", "measurement": "AUC(0-inf)", "value": "6700 ng·h/mL"}
{"SMILES": "CS(=O)(=O)CCC#N", "species": "human", "route": "oral", "dose": "100 mg", "notes": "multiple doses, once daily", "measurement": "AUC", "value": "70300 ng·h/mL"}
{"SMILES": "COCCOc1cnc2ccn([C@H](C)c3nnc4c(F)cc(-c5cnn(C)c5)cn34)c(=O)c2c1", "species": "human", "route": "oral", "dose": "300 mg", "notes": "multiple doses, once daily, patients", "measurement": "AUC(0-t)", "value": "55900 ng·h/mL"}
{"SMILES": "CC(C)n1cc(C#N)c2cc(-n3cc(C(=O)O)cn3)ccc21", "species": "human", "route": "oral", "dose": "100 mg", "notes": "single dose, fasted, healthy volunteers", "measurement": "AUC(0-inf)", "value": "19600 ng·h/mL"}
{"SMILES": "Cn1cc(-c2ccc(S(=O)(=O)[C@@H]3C[C@@H](C(=O)NC4(C#N)CC4)N(C(=O)C4(C(F)(F)F)CC4)C3)c(C(F)(F)F)c2)cn1", "species": "human", "route": "oral", "dose": "300 mg", "notes": "single dose, fasted, healthy volunteers", "measurement": "AUC(0-inf)", "value": "21000 ng·h/mL"}
{"SMILES": "COc1ccc([C@@H]2CN(C(=O)[C@@H](O)CO)C[C@@]2(C)[C@@H](C)O)cc1OC1CN(c2ccc(C)cn2)C1", "species": "human", "route": "oral", "dose": "10 mg", "notes": "single dose, healthy volunteers", "measurement": "AUC(0-t)", "value": "2750 ng·h/mL"}
{"SMILES": "CO[C@H]1CC[C@H](N2C(=O)CNc3ncc(-c4ccc(C(C)(C)O)nc4)nc32)CC1", "species": "human", "route": "oral", "dose": "60 mg", "notes": "multiple doses, patients", "measurement": "AUC(0-t)", "value": "2950 ng·h/mL"}
{"SMILES": "Cc1ccc(C(=O)N(CCCN)[C@@H](c2oc3cc(Cl)ccc3c(=O)c2Cc2ccccc2)C(C)C)cc1", "species": "human", "route": "intravenous", "dose": "5 mg/m²", "notes": "single dose, patients, infusion", "measurement": "AUC", "value": "8960 ng·h/mL"}
{"SMILES": "COc1cc(C(=O)NC2CCN(C)CC2)c(F)cc1Nc1ncc(C(F)(F)F)c(Oc2cccc3c2C(=O)N(C)C3)n1", "species": "human", "route": "oral", "dose": "50 mg", "notes": "multiple doses, once daily, steady state, patients", "measurement": "AUC", "value": "4.89 µM·h"}
